In ChEMBL document CHEMBL3769310, “Scouting new sigma receptor ligands: Synthesis, pharmacological evaluation and molecular modeling of 1,3-dioxolane-based structures and derivatives” (Eur J Med Chem, 2016):
Activity calls are given as the source filed them.

Tests used:
HeLa [1] = test: Selectivity ratio of Ki for sigma-1 receptor in guinea pig brain membranes to Ki for human 5-HT1A expressed in human HeLa cells; assay type: cell-based
HeLa [2] = test: Selectivity ratio of Ki for sigma-2 receptor in guinea pig brain membranes to Ki for human 5-HT1A expressed in human HeLa cells; assay type: cell-based
[3] = target: T1, 5-hydroxytryptamine receptor 1A (Homo sapiens, UniProt P08908); test: Displacement of [3H]8-OH-DPAT from human 5-HT1A expressed in human HeLa cells after 30 mins; assay type: cell-based
T1 sequence (P08908 whole entry): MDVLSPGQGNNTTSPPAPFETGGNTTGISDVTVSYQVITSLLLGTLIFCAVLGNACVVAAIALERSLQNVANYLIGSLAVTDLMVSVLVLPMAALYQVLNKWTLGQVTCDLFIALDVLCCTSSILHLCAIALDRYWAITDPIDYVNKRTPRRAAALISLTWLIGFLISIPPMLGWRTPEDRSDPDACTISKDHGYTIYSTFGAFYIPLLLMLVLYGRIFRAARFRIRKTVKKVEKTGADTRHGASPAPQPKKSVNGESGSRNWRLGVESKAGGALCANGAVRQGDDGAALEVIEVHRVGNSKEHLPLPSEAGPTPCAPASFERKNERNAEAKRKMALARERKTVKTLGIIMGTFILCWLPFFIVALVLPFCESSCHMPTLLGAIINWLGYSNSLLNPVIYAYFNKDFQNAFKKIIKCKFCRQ

[4] = target: Sigma non-opioid intracellular receptor 1 (Cavia porcellus, UniProt Q60492); test: Displacement of [3H]-(+)-pentazocine from sigma-1 receptor in guinea pig brain membranes after 150 mins by liquid scintillation counting method; assay type: cell membranes, Membrane
[5] = Displacement of [3H]DTG from sigma-2 receptor in guinea pig brain membranes after 120 mins by liquid scintillation counting method; assay type: cell membranes, Cavia porcellus, Membrane
Summary of the method: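 Nonspecific with 5 µM DTG. Stopped with ice-cold 10 mM Tris pH 8.0, filtered on PEI-soaked GF/B, scintillation counted. Ki from duplicates, three experiments.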

Cavia porcellus = organism: Cavia porcellus; test: Selectivity ratio of Ki for sigma-1 receptor in guinea pig brain membranes to Ki for sigma-2 receptor in guinea pig brain membranes; assay type: cell membranes
Rattus norvegicus = test: Analgesic activity in Sprague-Dawley rat assessed as withdrawal latency at 1 mg/kg, sc measured after 30 to 120 mins by tail flick test; assay type: functional, organism-based
Summary of the method: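 Male Sprague-Dawley rats, 180–200 g, 8–10 per group, dosed s.c. Radiant heat tail-flick with I.R. source on lower third of tail at 25 ± 1 °C. Basal latency 3–4 s, taken as mean of three readings at 5 min intervals. Cut-off 10 s. Latencies read at 30, 45, 60, 90 and 120 min after injection; saline group as control. Blinded observers; mean ± SE, two-way ANOVA then t test.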

Sequence of Sigma non-opioid intracellular receptor 1 (Q60492 whole entry): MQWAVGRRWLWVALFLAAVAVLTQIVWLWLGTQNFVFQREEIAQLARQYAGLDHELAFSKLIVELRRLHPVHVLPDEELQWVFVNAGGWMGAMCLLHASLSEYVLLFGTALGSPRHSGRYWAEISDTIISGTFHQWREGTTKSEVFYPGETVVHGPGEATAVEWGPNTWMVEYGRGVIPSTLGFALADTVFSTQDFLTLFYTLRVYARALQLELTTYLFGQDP

Compound	Ratio Ki (HeLa [1])	Ratio Ki (HeLa [2])	Ki [3]	Ki [4]	pKi [5]	Ratio Ki (Cavia porcellus)	Activity (Rattus norvegicus)
c1ccc(CC2CCN(CC3COC(C4CCCCC4)(C4CCCCC4)O3)CC2)cc1 (centres undefined)	> 5	> 5	> 1000 nM	209 nM	< 6	> 5	–
c1ccc(CN2CCN(CC3COc4ccccc4O3)CC2)cc1 (centres undefined)	–	–	–	15.8 nM	7.55	–	–
O[C@@H]1[C@@H](CN2CCC(Cc3ccccc3)CC2)CCC1(c1ccccc1)c1ccccc1 (relative stereo)	0.21	0.21	50.1 nM	229 nM	5.05	39	–
c1ccc(CC2CCN(CC3COc4ccccc4O3)CC2)cc1 (centres undefined)	–	–	–	16.6 nM	7.6	–	–
c1ccc(CN2CCN(CC3COC4(CCCCC4)O3)CC2)cc1 (centres undefined)	> 1350	> 1350	> 1000 nM	0.741 nM	7.46	47	inactive
c1ccc(CN2CCN(CC3CSC(c4ccccc4)(c4ccccc4)S3)CC2)cc1 (centres undefined)	> 3	> 3	> 1000 nM	302 nM	5.64	8	–
c1ccc(CC2CCN(CC3COC4(CCCCC4)O3)CC2)cc1 (centres undefined)	81	81	162 nM	2 nM	7.72	10	–
OCC(CN1CCC(Cc2ccccc2)CC1)OC(c1ccccc1)c1ccccc1 (centres undefined)	2.5	2.5	417 nM	200 nM	6.56	1	–
c1ccc(CC2CCN(CC3CCC(c4ccccc4)(c4ccccc4)O3)CC2)cc1 (centres undefined)	> 6	> 6	> 1000 nM	174 nM	6.69	1	–
c1ccc(CC2CCN(CC3COC(c4ccccc4)(c4ccccc4)O3)CC2)cc1 (centres undefined)	251	251	550 nM	2.19 nM	8.2	3	–
c1ccc(CC2CCN(C[C@H]3CO[C@@](c4ccccc4)(C4CCCCC4)O3)CC2)cc1	> 18	> 18	> 1000 nM	56.2 nM	6.43	7	–
c1ccc(CC2CCN(CC3CSC(c4ccccc4)(c4ccccc4)O3)CC2)cc1 (centres undefined)	> 83	> 83	–	12 nM	7.55	2	–
c1ccc(CC2CCN(C[C@@H]3CO[C@@](c4ccccc4)(C4CCCCC4)O3)CC2)cc1 (relative stereo)	> 19	> 19	> 1000 nM	52.5 nM	6.84	3	–
c1ccc(CN2CCN(CCOC(c3ccccc3)c3ccccc3)CC2)cc1	> 89	> 89	> 1000 nM	20.4 nM	7.95	1	–
O[C@H]1[C@@H](CN2CCC(Cc3ccccc3)CC2)CCC1(c1ccccc1)c1ccccc1 (relative stereo)	0.02	0.02	7.59 nM	282 nM	5.66	8	–
O=C1C(CN2CCN(Cc3ccccc3)CC2)CCC1(c1ccccc1)c1ccccc1 (centres undefined)	> 1.5	> 1.5	> 1000 nM	646 nM	4.9	20	–
c1ccc(CC2CCN(CCOC(c3ccccc3)c3ccccc3)CC2)cc1	> 18	> 18	> 1000 nM	56.2 nM	6.77	3	–
c1ccc(CN2CCN(C[C@@H]3CO[C@@](c4ccccc4)(C4CCCCC4)O3)CC2)cc1 (relative stereo)	> 56	> 56	> 1000 nM	30.9 nM	7.75	1	–
c1ccc(CN2CCN(CC3CSC(c4ccccc4)(c4ccccc4)O3)CC2)cc1 (centres undefined)	> 16	> 16	–	63.1 nM	6.67	3	–
c1ccc(CC2CCN(CC3CSC(c4ccccc4)(c4ccccc4)S3)CC2)cc1 (centres undefined)	> 66	> 66	> 1000 nM	15.1 nM	7.11	5	–
O[C@H]1[C@@H](CN2CCN(Cc3ccccc3)CC2)CCC1(c1ccccc1)c1ccccc1 (relative stereo)	0.2	0.2	7.24 nM	35.5 nM	6.62	6.8	–
c1ccc(CN2CCN(CC3COC(c4ccccc4)(c4ccccc4)O3)CC2)cc1 (centres undefined)	> 589	> 589	> 1000 nM	1.7 nM	8.38	3	–
c1ccc(CN2CCN(CC3CCC(c4ccccc4)(c4ccccc4)O3)CC2)cc1 (centres undefined)	> 11	> 11	> 1000 nM	87.1 nM	6.65	3	–
c1ccc(CN2CCN(C[C@H]3CO[C@@](c4ccccc4)(C4CCCCC4)O3)CC2)cc1 (relative stereo)	> 933	> 933	> 1000 nM	1.07 nM	7.79	15	–
c1ccc(CN2CCN(CC3COC(C4CCCCC4)(C4CCCCC4)O3)CC2)cc1 (centres undefined)	> 29	> 29	> 1000 nM	3.39 nM	8.3	2	–
OCC(CN1CCN(Cc2ccccc2)CC1)OC(c1ccccc1)c1ccccc1 (centres undefined)	> 89	> 89	> 1000 nM	11.2 nM	7.75	2	–
O[C@@H]1[C@@H](CN2CCN(Cc3ccccc3)CC2)CCC1(c1ccccc1)c1ccccc1 (relative stereo)	3	3	126 nM	38 nM	7	3	–
O=C1C(CN2CCC(Cc3ccccc3)CC2)CCC1(c1ccccc1)c1ccccc1 (centres undefined)	1	1	> 1000 nM	1120 nM	5.66	2	–
